These results are taken from ChEMBL document CHEMBL6083235, “Synthesis, evaluation and mechanistic insights of novel IMPDH inhibitors targeting ESKAPEE bacteria” (Eur J Med Chem, 2024).

The source made the active and inactive calls. No cut-off for these calls is given here.

Data set [1] deals with T1, Inosine-5'-monophosphate dehydrogenase (Pseudomonas aeruginosa (strain ATCC 15692 / DSM 22644 / CIP 104116 / JCM14847 / LMG 12228 / 1C / PRS 101 / PAO1)) (UniProt Q9HXM5).
T1 sequence (whole entry): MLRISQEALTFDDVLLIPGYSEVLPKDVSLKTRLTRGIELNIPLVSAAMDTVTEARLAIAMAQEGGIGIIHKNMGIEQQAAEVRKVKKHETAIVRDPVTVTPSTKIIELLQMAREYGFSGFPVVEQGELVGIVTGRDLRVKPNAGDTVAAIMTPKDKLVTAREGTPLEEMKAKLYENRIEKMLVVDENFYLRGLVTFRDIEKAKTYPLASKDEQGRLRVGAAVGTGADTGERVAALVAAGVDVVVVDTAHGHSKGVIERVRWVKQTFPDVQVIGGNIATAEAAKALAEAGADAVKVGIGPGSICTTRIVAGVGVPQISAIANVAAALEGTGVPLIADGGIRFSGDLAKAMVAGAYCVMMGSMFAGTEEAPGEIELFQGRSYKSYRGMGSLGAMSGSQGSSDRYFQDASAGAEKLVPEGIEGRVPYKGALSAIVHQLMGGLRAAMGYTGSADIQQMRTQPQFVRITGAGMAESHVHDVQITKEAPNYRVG
In words: Non-competitive inhibition of Pseudomonas aeruginosa IMPDH by Lineweaver-Burk plot analysis. Summed up:
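Steady-state kinetics of P. aeruginosa ΔBateman IMPDH: initial rates (NADH at 340 nm, 30 °C, Tris-HCl 50 mM pH 8, KCl 100 mM) measured across variable IMP at saturating 2 mM NAD⁺, without or with several inhibitor concentrations; data from at least three experiments fitted to Michaelis–Menten and shown as Lineweaver-Burk plots.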

Data set [2] in a line: Metabolic stability in mouse liver microsomes assessed as recovery in absence of NADPH measured after 120 mins. Format: ADME, Microsome. The conditions noted are these: read-out: Drug recovery.
Data set [3] has as its target T2, Inosine-5'-monophosphate dehydrogenase (Escherichia coli K-12) (UniProt P0ADG7).
T2 sequence (whole entry): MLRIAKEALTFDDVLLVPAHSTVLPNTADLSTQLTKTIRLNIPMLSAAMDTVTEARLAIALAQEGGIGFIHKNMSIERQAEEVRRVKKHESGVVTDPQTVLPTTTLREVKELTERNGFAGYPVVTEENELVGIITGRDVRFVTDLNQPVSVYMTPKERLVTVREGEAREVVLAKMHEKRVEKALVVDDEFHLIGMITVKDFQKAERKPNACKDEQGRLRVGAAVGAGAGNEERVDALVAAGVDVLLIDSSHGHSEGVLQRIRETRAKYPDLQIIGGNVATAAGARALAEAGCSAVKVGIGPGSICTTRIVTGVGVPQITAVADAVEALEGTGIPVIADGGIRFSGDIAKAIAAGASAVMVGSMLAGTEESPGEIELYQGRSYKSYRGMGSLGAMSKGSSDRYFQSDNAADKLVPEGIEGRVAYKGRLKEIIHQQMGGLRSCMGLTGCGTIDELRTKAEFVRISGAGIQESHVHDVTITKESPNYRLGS
Briefly: Inhibition of Escherichia coli IMPDH extracted form Escherichia coli BL21 (DE3)pDIA17 assessed as formation of NADH at 50 uM relative to control. Summed up: (§1)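 His-tagged wild-type IMPDH (E. coli, P. aeruginosa or S. aureus) made in E. coli BL21(DE3)/pDIA17, purified by metal-affinity then gel filtration. NADH formation followed at 340 nm, 30 °C, with 0.2 mM IMP, 0.4 mM NAD⁺, 0.2 mM MgATP, 2 mM MgCl₂. Buffers: pa Tris-HCl 50 mM pH 8; ec Tris-HCl 50 mM pH 8, KCl 50 mM; sa Na₂CO₃ 50 mM pH 9.2, KCl 20 mM. Compound at 50 μM; % inhibition vs compound-free activity.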

Data set [4] concerns the target Inosine-5'-monophosphate dehydrogenase 2 (Homo sapiens) (UniProt P12268). Briefly: Inhibition of human IMPDH2 extracted form Escherichia coli BL21 (DE3)pDIA17 assessed as formation of NADH at 50 uM.
Data set [5] in a line: Inhibition of Pseudomonas aeruginosa IMPDH delta Bateman domain in presence of detergent by detergent-sensitive enzyme-inhibition assay. Summed up: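 P. aeruginosa ΔBateman IMPDH dose-response run under reference conditions (0.2 mM IMP, 0.4 mM NAD⁺, 0.2 mM MgATP, 2 mM MgCl₂; Tris-HCl 50 mM pH 8, KCl 100 mM; 30 °C, NADH at 340 nm) with 0.01 % Triton X-100 included, to exclude colloidal aggregation; I50 from logistic fit.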

The nature of data set [6]: Inhibition of Pseudomonas aeruginosa IMPDH delta Bateman domain extracted form Escherichia coli BL21 (DE3)pDIA17 assessed as formation of NADH. Particulars: read-out: I50. Summed up: (§2)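 Bateman-domain-deleted IMPDH (E. coli or P. aeruginosa) from E. coli BL21(DE3)/pDIA17; NADH at 340 nm, 30 °C, 0.2 mM IMP, 0.4 mM NAD⁺, 0.2 mM MgATP, 2 mM MgCl₂; buffers as per variant (ec Tris-HCl pH 9/KCl 100 mM; pa Tris-HCl pH 8/KCl 100 mM). I50 by dose-response logistic fit, at least three experiments.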

Another data set deals with Escherichia coli. In words: Inhibition of Escherichia coli IMPDH delta Bateman domain extracted form Escherichia coli BL21 (DE3)pDIA17 assessed as formation of NADH at 50 uM relative to control. Summed up: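 Bateman-domain-deleted IMPDH (E. coli or P. aeruginosa), His-tagged, made in E. coli BL21(DE3)/pDIA17. NADH formation at 340 nm, 30 °C, 0.2 mM IMP, 0.4 mM NAD⁺, 0.2 mM MgATP, 2 mM MgCl₂. Buffer: ec Tris-HCl 50 mM pH 9, KCl 100 mM; pa Tris-HCl 50 mM pH 8, KCl 100 mM. Compound 50 μM; % inhibition relative to uninhibited enzyme.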

Data set [7] in a line: Inhibition of Pseudomonas aeruginosa IMPDH delta Bateman domain in absence of detergent. Summed up:
as §2

In data set [8] the test system is Caco-2. Briefly: Cytotoxicity against human Caco-2 cells assessed as cell viability at 1 uM measured after 72 hrs by Alamar blue assay. The format is toxicity, cell-based. Particulars: caco-2, 72 h. In outline: (§3)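 Confluent Caco-2 monolayers (seeded 1.10⁵ cells/cm², 48 h growth; DMEM 25 mM glucose, 10 % FBS, NEAA, 37 °C, 5 % CO₂) exposed 72 h; vehicle 0.1 % DMSO, 0.2 % Triton X-100 as cytotoxic control. Rinsed with PBS, 5 % Alamar Blue in FBS-free medium 30 min at 37 °C; resorufin fluorescence (ex 530/em 570 nm) relative to DMSO. Mean ± SEM, three independent experiments.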

The target in data set [9] is T1, Inosine-5'-monophosphate dehydrogenase (Pseudomonas aeruginosa (strain ATCC 15692 / DSM 22644 / CIP 104116 / JCM14847 / LMG 12228 / 1C / PRS 101 / PAO1)). Briefly: Inhibition of Pseudomonas aeruginosa IMPDH extracted form Escherichia coli BL21 (DE3)pDIA17 assessed as formation of NADH at 50 uM relative to control. Summed up: as §1
A further data set has as its system Staphylococcus aureus. Briefly: Antibacterial activity against methicillin-resistant Staphylococcus aureus ATCC 43300 assessed as growth inhibition at 32 ug/ml relative to control. Format: functional.
Data set [10] concerns Caco-2. Briefly: Cytotoxicity against human Caco-2 cells assessed as cell viability at 10 uM measured after 72 hrs by Alamar blue assay. Format: toxicity, cell-based. Particulars: caco-2, 72 h. In outline:
as §3
Background: The colour change of resazurin is a common sign of viable cells or microbes.

Chain of Inosine-5'-monophosphate dehydrogenase 2 (Homo sapiens) (P12268 2-514 limits assumed): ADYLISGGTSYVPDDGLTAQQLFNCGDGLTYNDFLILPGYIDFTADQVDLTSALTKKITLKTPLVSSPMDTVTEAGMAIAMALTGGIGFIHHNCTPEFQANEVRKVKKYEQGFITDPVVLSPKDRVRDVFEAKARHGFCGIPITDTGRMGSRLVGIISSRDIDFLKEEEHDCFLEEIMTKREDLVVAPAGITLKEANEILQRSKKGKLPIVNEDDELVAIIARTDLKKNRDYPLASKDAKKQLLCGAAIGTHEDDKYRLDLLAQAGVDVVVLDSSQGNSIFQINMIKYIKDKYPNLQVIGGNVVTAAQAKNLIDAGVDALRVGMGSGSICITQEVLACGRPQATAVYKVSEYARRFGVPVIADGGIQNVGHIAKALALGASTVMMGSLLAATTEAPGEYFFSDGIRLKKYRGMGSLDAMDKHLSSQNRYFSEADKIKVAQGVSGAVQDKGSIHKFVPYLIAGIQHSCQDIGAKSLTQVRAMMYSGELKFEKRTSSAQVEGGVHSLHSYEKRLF

One may read the inhibition as how much of the control response was suppressed. As to `CC(C)(NC(=O)Nc1ccc(Cl)c([N+](=O)[O-])c1)c1cccc(-c2c[nH]cn2)c1`, the inhibition entry in data set [1] is “Active”. Further, in data set [2], the remaining at 2 h was more than 95%. Besides, the inhibition in [3] was 88%; with Escherichia coli, 90%; in data set [9], 99%. The inhibition result in data set [4] was “inactive”. The IC50 in [5] was determined as 140 nM; in data set [6] it was 150 nM; in [7], 150 nM. The Activity entry in the data set with Caco-2 [8] and in the data set on Caco-2 [10] was “Non-toxic” each time. The inhibition at 32 µg/mL with Staphylococcus aureus was found to be 79.3%.
